In ChEMBL document CHEMBL3244091, “Effects of thiophene analogues of chloroamphetamines on central serotonergic mechanisms” (J Med Chem, 1978):
Active and inactive are the calls of the source. The calls are words filed in the database; no cut-off is given here.

Experiments:
Mus musculus [1] = test: Increase in spontaneous locomotor activity in ICR Swiss mouse at 10 mg/kg, ip measured after 30 to 270 mins post compound administration; type: functional, organism-based; design: dose 10 mg/kg
Procedure, shortened: (§1)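 Male ICR Swiss mice (20-25 g), compound in saline ip, housed three per cage at ≤18 °C. Starting 30 min and 4.5 h after injection, each mouse was placed in a circular actophotometer (25 cm diameter, four photocells, central light) for 30 min. A count was scored per cross of two consecutive beams (locomotion only). Means of at least eight animals per group.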

[2] = Toxicity in ip dosed ICR Swiss mouse; type: organism-based; conditions: in vivo
[3] = molecular target: Sodium-dependent serotonin transporter (Rattus norvegicus) (UniProt P31652); test: Inhibition of SERT-mediated 5-HT uptake in Wistar rat brain synaptosomes at 0.2 uM; type: subcellular
Rattus norvegicus [4] = test: Reduction in 5-HT level in Wistar rat brain synaptosomes at 15 mg/kg, ip measured after 4 hrs by fluorometric assay; type: functional; design: scale not given: the % may be the effect or the level left; conditions: route intraperitoneal
Mus musculus [5] = test: Increase in spontaneous locomotor activity in ICR Swiss mouse at 10 mg/kg, ip measured after 4 hrs post compound administration; type: functional, organism-based; design: dose 10 mg/kg; procedure, shortened: as §1
Rattus norvegicus [6] = test: Reduction in 5-HT level in Wistar rat brain synaptosomes at 15 mg/kg, ip measured after 24 hrs by fluorometric assay; type: functional; design: scale not given: the % may be the effect or the level left; conditions: route intraperitoneal
Rattus norvegicus [7] = test: Inhibition of SERT-mediated 5-HT uptake in Wistar rat brain at 15 mg/kg, ip measured after 24 hrs; type: functional; conditions: route intraperitoneal
Procedure, shortened: (§2)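 Male Wistar-derived rats were dosed ip (saline vehicle) and killed 24 h or 7 days later. Whole brains were homogenized in 8 vol 0.25 M sucrose.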

Rattus norvegicus [8] = test: Inhibition of SERT-mediated 5-HT uptake in Wistar rat brain at 15 mg/kg, ip measured after 7 days; type: functional; conditions: 168 h, route intraperitoneal; procedure, shortened: as §2
Rattus norvegicus [9] = test: Reduction in 5-HT level in Wistar rat brain synaptosomes at 15 mg/kg, ip measured after 7 days by fluorometric assay; type: functional; design: scale not given: the % may be the effect or the level left; conditions: route intraperitoneal
[10] = molecular target: Sodium-dependent serotonin transporter (Rattus norvegicus, UniProt P31652); test: Inhibition of SERT-mediated 5-HT uptake in Wistar rat brain synaptosomes; type: subcellular
Rattus norvegicus [11] = species: Rattus norvegicus; test: Ratio of PCA IC50 to compound IC50 for MAO in Wistar rat brain using [3H]serotonin as substrate
[12] = Inhibition of MAO in Wistar rat brain using [3H]serotonin as substrate
Rattus norvegicus [13] = test: Inhibition of SERT-mediated 5-HT uptake in Wistar rat brain at 7.5 mg/kg, ip measured after 24 hrs; type: functional; conditions: route intraperitoneal; procedure, shortened: as §2
Rattus norvegicus [14] = test: Inhibition of SERT-mediated 5-HT uptake in Wistar rat brain at 7.5 mg/kg, ip measured after 7 days; type: functional; conditions: 168 h, route intraperitoneal; procedure, shortened: as §2
Rattus norvegicus [15] = test: Reduction in 5-HT level in Wistar rat brain synaptosomes at 7.5 mg/kg, ip measured after 4 hrs by fluorometric assay; type: functional; design: scale not given: the % may be the effect or the level left; conditions: route intraperitoneal
Rattus norvegicus [16] = test: Reduction in 5-HT level in Wistar rat brain synaptosomes at 7.5 mg/kg, ip measured after 24 hrs by fluorometric assay; type: functional; design: scale not given: the % may be the effect or the level left; conditions: route intraperitoneal
Rattus norvegicus [17] = test: Reduction in 5-HT level in Wistar rat brain synaptosomes at 7.5 mg/kg, ip measured after 7 days by fluorometric assay; type: functional; design: scale not given: the % may be the effect or the level left; conditions: route intraperitoneal

Sodium-dependent serotonin transporter (Rattus norvegicus), sequence (P31652 whole entry): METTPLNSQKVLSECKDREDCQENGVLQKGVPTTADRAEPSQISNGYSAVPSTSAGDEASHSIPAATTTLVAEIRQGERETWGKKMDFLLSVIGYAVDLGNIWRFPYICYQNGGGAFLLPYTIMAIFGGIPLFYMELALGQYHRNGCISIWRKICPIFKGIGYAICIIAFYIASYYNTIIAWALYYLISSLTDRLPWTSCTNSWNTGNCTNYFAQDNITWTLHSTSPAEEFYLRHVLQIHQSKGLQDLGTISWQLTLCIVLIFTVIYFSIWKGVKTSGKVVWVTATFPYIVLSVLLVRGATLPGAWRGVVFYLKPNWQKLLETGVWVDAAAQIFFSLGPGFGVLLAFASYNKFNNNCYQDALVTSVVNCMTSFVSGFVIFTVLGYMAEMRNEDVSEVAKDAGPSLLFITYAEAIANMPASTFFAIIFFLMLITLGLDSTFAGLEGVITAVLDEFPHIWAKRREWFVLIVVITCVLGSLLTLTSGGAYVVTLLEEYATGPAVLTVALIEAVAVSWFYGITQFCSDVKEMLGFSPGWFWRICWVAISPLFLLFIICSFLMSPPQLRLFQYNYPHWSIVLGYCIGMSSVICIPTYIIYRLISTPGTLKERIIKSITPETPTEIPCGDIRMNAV
Sodium-dependent serotonin transporter, sequence (P31652 whole entry): as above

Row | SMILES | Activity (Mus musculus [1]) | LD50 [2] [mg/kg] | inhibition [3] [%] | Activity (Rattus norvegicus [4]) [%] | Activity (Mus musculus [5]) | Activity (Rattus norvegicus [6]) [%] | inhibition in vivo at 15 mg/kg (Rattus norvegicus [7]) [%] | inhibition in vivo at 15 mg/kg (Rattus norvegicus [8]) [%] | Activity (Rattus norvegicus [9]) [%] | IC50 [10] [nM] | Ratio IC50 (Rattus norvegicus [11]) | IC50 [12] [nM] | inhibition in vivo at 7.5 mg/kg (Rattus norvegicus [13]) [%] | inhibition in vivo at 7.5 mg/kg (Rattus norvegicus [14]) [%] | Activity (Rattus norvegicus [15]) [%] | Activity (Rattus norvegicus [16]) [%] | Activity (Rattus norvegicus [17]) [%]
1 | CC(N)Cc1cccs1.Cl (racemic) | Active | 162 | 5.3 | 4.3 | – | – | – | – | – | – | – | – | – | – | – | – | –
2 | CC(N)Cc1ccc(Cl)s1.Cl (racemic) | Active | 113 | 17.7 | 14.5 | Active | 15.4 | 4.1 | – | – | – | – | – | – | – | – | – | –
3 | CC(N)Cc1sccc1Cl.Cl (racemic) | inactive | 101 | 6.6 | 2.8 | – | – | – | – | – | – | – | – | – | – | – | – | –
4 | CC(N)Cc1cc(Cl)c(Cl)s1.Cl (racemic) | Active | 133 | 40.5 | 49.3 | – | 50.7 | 30.4 | 32.4 | 41.6 | 450 | – | – | – | – | – | – | –
5 | CC(N)Cc1scc(Cl)c1Cl.Cl (racemic) | Active | 121 | 27.5 | 10.3 | – | 11.7 | 0.4 | – | – | – | 15 | 250 | – | – | – | – | –
6 | CC(N)Cc1sc(Cl)cc1Cl.Cl (racemic) | inactive | 135 | 19.4 | 12.1 | – | 13.3 | 24.5 | – | – | – | – | 2500 | – | – | – | – | –
7 | CC(N)Cc1ccc(Cl)cc1.Cl (racemic) | – | 64 | 38.4 | – | Active | – | – | – | – | 500 | – | 3700 | 45.5 | 34.3 | 48.6 | 47.6 | 63.7
8 | CC(N)Cc1cc(Cl)cs1.Cl (racemic) | Active | 128 | 18.7 | 22.1 | – | 18.3 | 6.7 | – | – | – | – | – | – | – | – | – | –
